Laboratory results taken from ChEMBL document CHEMBL2424619, “Small-molecule ligands of methyl-lysine binding proteins: optimization of selectivity for L3MBTL3” (J Med Chem, 2013).

Assays:
[1] = target: Lysine-specific demethylase 5A (Homo sapiens, UniProt P29375); test: Inhibition of JARID1A (unknown origin) after 30 mins by AlphaScreen assay
In short: (§1)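 AlphaScreen competition with histone peptide. Compounds in 3-fold, 10-point dilutions, top 10 or 30 μM; buffer 20 mM Tris pH 8.0, 25 mM NaCl, 2 mM DTT, 0.05% Tween-20. Protein-peptide mix 30 min RT, then streptavidin donor plus nickel-chelate acceptor beads (GST acceptor beads for GST-tagged PHF23, JARID1A) 30 min RT dark. […] Protein-free His6-biotin peptide counterscreen.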

[2] = target: T1, Scm-like with four MBT domains protein 1 (Homo sapiens, UniProt Q9UHJ3); test: Inhibition of SFMBT1 (unknown origin) after 30 mins by AlphaScreen assay; in short: as §1
T1 sequence (Q9UHJ3 whole entry): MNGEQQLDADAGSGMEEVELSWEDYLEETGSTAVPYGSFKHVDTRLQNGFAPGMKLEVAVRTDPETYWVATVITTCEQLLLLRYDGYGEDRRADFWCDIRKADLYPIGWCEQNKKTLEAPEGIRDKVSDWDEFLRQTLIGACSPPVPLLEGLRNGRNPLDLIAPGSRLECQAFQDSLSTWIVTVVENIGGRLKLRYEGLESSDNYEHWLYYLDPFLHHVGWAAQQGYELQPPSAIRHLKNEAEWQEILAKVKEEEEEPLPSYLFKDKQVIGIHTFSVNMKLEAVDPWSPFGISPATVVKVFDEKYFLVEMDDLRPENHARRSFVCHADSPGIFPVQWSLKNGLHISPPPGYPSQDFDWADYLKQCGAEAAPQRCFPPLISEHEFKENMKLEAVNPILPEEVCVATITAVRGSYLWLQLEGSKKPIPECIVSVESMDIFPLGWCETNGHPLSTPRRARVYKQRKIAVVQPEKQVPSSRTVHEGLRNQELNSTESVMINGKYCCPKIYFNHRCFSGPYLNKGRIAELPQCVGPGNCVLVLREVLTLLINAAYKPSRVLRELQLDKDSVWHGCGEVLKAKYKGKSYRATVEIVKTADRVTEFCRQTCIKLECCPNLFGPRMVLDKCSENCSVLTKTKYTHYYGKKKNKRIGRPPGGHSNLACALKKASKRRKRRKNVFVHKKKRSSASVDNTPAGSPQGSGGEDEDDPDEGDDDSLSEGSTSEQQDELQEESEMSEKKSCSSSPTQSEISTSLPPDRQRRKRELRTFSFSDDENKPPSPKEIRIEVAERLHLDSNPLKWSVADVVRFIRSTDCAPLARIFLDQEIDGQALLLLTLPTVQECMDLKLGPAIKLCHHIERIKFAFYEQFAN

[3] = target: T2, Chromobox protein homolog 7 (Homo sapiens, UniProt O95931); test: Inhibition of CBX7 (unknown origin) after 30 mins by AlphaScreen assay
T2 sequence (O95931 whole entry): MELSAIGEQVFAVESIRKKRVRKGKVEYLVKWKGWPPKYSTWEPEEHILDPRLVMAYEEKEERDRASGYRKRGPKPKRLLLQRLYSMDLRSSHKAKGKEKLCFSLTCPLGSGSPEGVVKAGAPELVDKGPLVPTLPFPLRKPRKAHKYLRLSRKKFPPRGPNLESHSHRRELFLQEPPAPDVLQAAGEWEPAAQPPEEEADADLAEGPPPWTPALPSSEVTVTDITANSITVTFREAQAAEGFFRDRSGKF
In short: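 AlphaScreen competition with histone peptide. Compounds in 3-fold, 10-point dilutions, top 10 or 30 μM; buffer 20 mM Tris pH 8.0, 25 mM NaCl, 2 mM DTT, 0.05% Tween-20. Protein-peptide mix 30 min RT, then streptavidin donor plus nickel-chelate acceptor beads (GST acceptor beads for GST-tagged PHF23, JARID1A) 30 min RT dark. Protein-free His6-biotin peptide counterscreen.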

Measured: IC50

Chain of Lysine-specific demethylase 5A (P29375 whole entry): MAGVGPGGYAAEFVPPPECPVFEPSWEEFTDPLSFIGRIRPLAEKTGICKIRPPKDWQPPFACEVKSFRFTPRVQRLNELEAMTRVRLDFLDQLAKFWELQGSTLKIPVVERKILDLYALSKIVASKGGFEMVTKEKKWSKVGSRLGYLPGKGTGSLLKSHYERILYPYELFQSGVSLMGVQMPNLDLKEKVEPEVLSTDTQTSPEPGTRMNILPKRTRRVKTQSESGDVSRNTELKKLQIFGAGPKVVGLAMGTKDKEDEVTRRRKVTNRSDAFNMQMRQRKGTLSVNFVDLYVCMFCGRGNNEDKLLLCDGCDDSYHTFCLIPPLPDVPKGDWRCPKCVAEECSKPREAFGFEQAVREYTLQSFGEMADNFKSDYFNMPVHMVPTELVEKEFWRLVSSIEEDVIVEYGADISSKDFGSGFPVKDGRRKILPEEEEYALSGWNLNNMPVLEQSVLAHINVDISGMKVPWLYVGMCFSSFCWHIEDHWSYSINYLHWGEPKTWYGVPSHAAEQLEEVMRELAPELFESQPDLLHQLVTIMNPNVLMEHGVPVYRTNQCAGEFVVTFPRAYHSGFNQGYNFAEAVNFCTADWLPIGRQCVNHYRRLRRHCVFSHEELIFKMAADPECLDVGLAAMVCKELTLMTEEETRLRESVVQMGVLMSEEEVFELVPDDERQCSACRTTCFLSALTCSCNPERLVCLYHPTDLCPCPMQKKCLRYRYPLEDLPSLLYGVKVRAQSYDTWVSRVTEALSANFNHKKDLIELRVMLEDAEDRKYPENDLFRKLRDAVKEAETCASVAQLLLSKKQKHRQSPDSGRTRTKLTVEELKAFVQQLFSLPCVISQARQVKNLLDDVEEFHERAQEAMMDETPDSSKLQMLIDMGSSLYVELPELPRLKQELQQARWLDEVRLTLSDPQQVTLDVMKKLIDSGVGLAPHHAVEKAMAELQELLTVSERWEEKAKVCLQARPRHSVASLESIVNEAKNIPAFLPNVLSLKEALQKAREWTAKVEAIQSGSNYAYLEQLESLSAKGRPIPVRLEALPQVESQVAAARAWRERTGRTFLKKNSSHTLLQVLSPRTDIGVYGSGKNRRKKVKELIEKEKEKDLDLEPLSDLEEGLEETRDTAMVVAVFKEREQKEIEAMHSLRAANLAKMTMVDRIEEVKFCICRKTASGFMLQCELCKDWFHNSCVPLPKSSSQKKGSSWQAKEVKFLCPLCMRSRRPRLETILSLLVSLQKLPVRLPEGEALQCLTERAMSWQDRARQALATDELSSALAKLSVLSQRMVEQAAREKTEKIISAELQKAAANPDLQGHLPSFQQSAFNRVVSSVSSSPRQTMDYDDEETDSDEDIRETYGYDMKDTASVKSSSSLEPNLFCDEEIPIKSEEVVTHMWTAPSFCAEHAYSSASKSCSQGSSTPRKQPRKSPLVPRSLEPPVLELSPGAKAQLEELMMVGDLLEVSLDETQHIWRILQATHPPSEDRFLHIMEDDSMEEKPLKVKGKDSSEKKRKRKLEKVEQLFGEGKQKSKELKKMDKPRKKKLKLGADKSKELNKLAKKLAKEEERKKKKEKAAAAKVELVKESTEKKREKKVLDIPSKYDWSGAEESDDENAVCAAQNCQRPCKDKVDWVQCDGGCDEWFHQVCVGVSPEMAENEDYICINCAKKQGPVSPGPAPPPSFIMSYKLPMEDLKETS

CCN1Cc2ccc(NC(=O)c3ccc(C(=O)N4CC5CCC(C4)C5N4CCCC4)cc3)cc2C1 (stereo unspecified)
> 10 µM: all assays above

O=C(c1ccc(C(=O)N2CCC(N3CCCC3)CC2)cc1)N1CCC(C2CCCN2)CC1 (stereo unspecified)
> 10 µM: all assays above

O=C(c1ccc(C(=O)N2CCC3(CCNC3)C2)cc1)N1CCC(N2CCCC2)CC1 (stereo unspecified)
> 10 µM: all assays above

O=C(c1ccc(CN2CCC(N3CCCC3)CC2)cc1)N1CCC(N2CCCC2)CC1
> 10 µM: all assays above

O=C(c1c(F)c(F)c(C(=O)N2CCC(N3CCCC3)CC2)c(F)c1F)N1CCC(N2CCCC2)CC1
> 10 µM: all assays above

O=C(c1ccc(C(=O)N2CCC(N3CCCC3)CC2)c(Br)c1)N1CCC(N2CCCC2)CC1
> 10 µM: all assays above

O=C(c1ccc(C(=O)N2CCC(N3CCCC3)CC2)c(NCc2ccccc2)c1)N1CCC(N2CCCC2)CC1
> 10 µM: all assays above

O=C(c1cncc(Br)c1)N1CCC(N2CCCC2)CC1
> 10 µM: all assays above

O=C(c1ccc(C(=O)N2CCC3(CCNC3)CC2)cc1)N1CCC(N2CCCC2)CC1
> 10 µM: all assays above

O=C(c1ccc(C(=O)N2CCC(N3CCCC3)CC2)c([N+](=O)[O-])c1)N1CCC(N2CCCC2)CC1
> 10 µM: all assays above

Nc1cc(C(=O)N2CCC(N3CCCC3)CC2)ccc1C(=O)N1CCC(N2CCCC2)CC1
> 10 µM: all assays above

O=C(c1ccc(C(=O)N2CC(N3CCCC3)C2)cc1)N1CCC(N2CCCC2)CC1
> 10 µM: all assays above

O=C(c1ccc(C(=O)N2CCC(N3CCCC3)CC2)o1)N1CCC(N2CCCC2)CC1
> 10 µM: all assays above

CCN1Cc2ccc(NC(=O)c3ccc(C(=O)N4CCC(C5CCCN5)CC4)cc3Nc3ccccc3)cc2C1 (stereo unspecified)
> 10 µM: all assays above

O=C(c1ccc(C(=O)N2CCC(N3CCCC3)CC2)c(C(=O)N2CCC(N3CCCC3)CC2)c1)N1CCC(N2CCCC2)CC1
> 10 µM: all assays above

O=C(c1ccc(C(=O)N2CCC(N3CCCC3)CC2)cc1)N1CCC(N2CCCCCC2)CC1
> 10 µM: all assays above

O=C(c1ccc(C(=O)N2CC3(CCNC3)C2)cc1)N1CCC(N2CCCC2)CC1
> 10 µM: all assays above

O=C(c1ccc(C(=O)N2CCC(N3CCCC3)CC2)c(-c2ccccc2)c1)N1CCC(N2CCCC2)CC1
> 10 µM: all assays above

O=C(c1ccc(C(=O)N2CC3CCC(C2)C3N2CCCC2)cc1)N1CC2CCC(C1)C2N1CCCC1 (stereo unspecified)
> 10 µM: all assays above

O=C(c1ccc(C(=O)N2CCC(N3CCCC3)CC2)cc1)N1CCC(N2CCCCC2)CC1
> 10 µM: all assays above

O=C(c1ccc(C(=O)N2CCC(N3CCCC3)CC2)c(Cc2ccccc2)c1)N1CCC(N2CCCC2)CC1
> 10 µM: all assays above

Cc1cc(C(=O)N2CCC(N3CCCC3)CC2)c(C)cc1C(=O)N1CCC(N2CCCC2)CC1
> 10 µM: all assays above

O=C(c1ccc(C(=O)N2CCC(N3CCCC3)CC2)c2ccccc12)N1CCC(N2CCCC2)CC1
> 10 µM: all assays above

O=C(c1ccc(C(=O)N2CC3CCC(C2)C3N2CCCC2)cc1)N1CCC(N2CCCC2)CC1 (stereo unspecified)
> 10 µM: all assays above

CN1CCC(N2CCN(C(=O)c3ccc(C(=O)N4CCC(N5CCCC5)CC4)cc3)CC2)CC1
> 10 µM: all assays above

O=C(c1ccc(C(=O)N2CCCC(N3CCCC3)CC2)cc1)N1CCCC(N2CCCC2)CC1 (stereo unspecified)
> 10 µM: all assays above

CN1CCN2CC(NC(=O)c3ccc(C(=O)N4CCC(N5CCCC5)CC4)cc3)CC2C1 (stereo unspecified)
> 10 µM: all assays above

C[N+]1(C2CCN(C(=O)c3ccc(C(=O)N4CCC(N5CCCC5)CC4)cc3)CC2)CCCC1
> 10 µM: all assays above

CC(C1CCN(C(=O)c2ccc(C(=O)N3CCC(N4CCCC4)CC3)cc2)CC1)N1CCN(C)CC1 (stereo unspecified)
> 10 µM: all assays above

O=C(c1cccc(C(=O)N2CCC(N3CCCC3)CC2)c1)N1CCC(N2CCCC2)CC1
> 10 µM: all assays above

CN(C)C1CCN(C(=O)c2ccc(C(=O)N3CCC(N4CCCC4)CC3)cc2)CC1
> 10 µM: all assays above

O=C(c1ccc(C(=O)N2CCC(N3CCCC3)CC2)cc1)N1CCC(C2CCNCC2)CC1
> 10 µM: all assays above

O=C(c1ccc(C(=O)N2CCC(N3CCCC3)C2)cc1)N1CCC(N2CCCC2)CC1 (stereo unspecified)
> 10 µM: all assays above

O=C(c1ccc(C(=O)N2CCC(N3CCCC3)CC2)nc1)N1CCC(N2CCCC2)CC1
> 10 µM: all assays above

O=C(c1ccc(C(=O)N2CCC(N3CCCC3)CC2)c(Oc2ccccc2)c1)N1CCC(N2CCCC2)CC1
> 10 µM: all assays above

O=C(c1ccc2cc(C(=O)N3CCC(N4CCCC4)CC3)ccc2c1)N1CCC(N2CCCC2)CC1
> 10 µM: all assays above

CCN1Cc2ccc(NC(=O)c3ccc(C(=O)N4CCC(N5CCCC5)CC4)cc3)cc2C1
> 10 µM: all assays above
